Measurements published in ChEMBL document CHEMBL1140697, “Synthesis and evaluation in monkey of two sensitive 11C-labeled aryloxyanilide ligands for imaging brain peripheral benzodiazepine receptors in vivo” (J Med Chem, 2008).

Key:
Translocator protein [1] = biological target: Translocator protein (Homo sapiens, UniProt P30536); experiment: Binding affinity to PBR in human mitochondrial tissue
[2] = Binding affinity to PBR in rhesus monkey mitochondrial tissue; set-up: species or system Macaca mulatta
Summary of the method: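 Mitochondrial fractions (rat, rhesus monkey or human) were incubated with [³H]PK 11195 (0.38 nM final) and eight test-ligand concentrations for 2 h at 4 °C. Samples were filtered on PEI-presoaked GF/B filters, washed with ice-cold buffer and counted. Nonspecific binding was taken at the top inhibitor level (0.1–0.3 µM). Triplicate curves were run in two independent experiments. IC₅₀ was converted to K_i by Cheng–Prusoff, using K_D from homologous PK 11195 displacement.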

Translocator protein [3] = biological target: Translocator protein (Rattus norvegicus, UniProt P16257); experiment: Binding affinity to PBR in Sprague-Dawley rat mitochondrial tissue
Chain of Translocator protein (Rattus norvegicus, UniProt P16257) (P16257 whole entry, looked up): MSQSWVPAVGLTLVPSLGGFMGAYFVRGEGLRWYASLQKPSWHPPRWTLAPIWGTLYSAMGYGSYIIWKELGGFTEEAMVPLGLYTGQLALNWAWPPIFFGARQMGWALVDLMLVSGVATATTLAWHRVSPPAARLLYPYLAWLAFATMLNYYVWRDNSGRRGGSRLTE

Plasma [4] = experiment: Drug level in rhesus monkey plasma assessed as cell distribution; format: ADME, cell-free, Macaca mulatta
[5] = Stability in Sprague-Dawley rat brain after 2 hrs; format: ADME, tissue-based; settings: read-out: Stability
Summary of the method: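 The radioligand was incubated with rat brain homogenate in saline for 2 h at 37 °C. The percentage of unchanged radioligand was then determined by radio-HPLC.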

[6] = Stability in monkey whole blood >30 mins; format: ADME, tissue-based, Macaca mulatta; settings: rhesus monkey, read-out: Stability
Summary of the method: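 The radioligand was incubated with monkey blood for >30 min. Radioactivity extracted from the plasma was analysed by radio-HPLC to give the percentage of unchanged radioligand, reported as mean ± SD.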

[7] = biological target: GABA A receptor alpha-6/beta-2/gamma-2 (Homo sapiens, UniProt P18507+P47870+Q16445); experiment: Binding affinity to GABA alpha-6-beta-2-gamma-2 receptor; format: protein-complex assay
Summary of the method: (§1)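 K_i values at central benzodiazepine (GABA_A) receptor subtypes were determined in radioligand binding assays within the NIMH PDSP screen.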

[8] = biological target: Kappa-type opioid receptor (Homo sapiens, UniProt P41145); experiment: Binding affinity to kappa opioid receptor
Chain of Kappa-type opioid receptor (P41145 whole entry): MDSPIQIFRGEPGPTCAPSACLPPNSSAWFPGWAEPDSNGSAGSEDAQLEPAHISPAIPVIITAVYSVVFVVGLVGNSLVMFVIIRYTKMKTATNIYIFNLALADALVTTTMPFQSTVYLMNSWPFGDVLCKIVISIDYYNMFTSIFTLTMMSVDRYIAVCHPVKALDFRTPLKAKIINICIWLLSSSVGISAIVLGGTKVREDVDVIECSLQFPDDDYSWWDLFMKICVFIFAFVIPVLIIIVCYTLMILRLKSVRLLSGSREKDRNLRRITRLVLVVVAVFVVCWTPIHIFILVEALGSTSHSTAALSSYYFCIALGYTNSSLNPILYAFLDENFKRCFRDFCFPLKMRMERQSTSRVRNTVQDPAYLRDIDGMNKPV

[9] = biological target: GABA A receptor alpha-5/beta-3/gamma-2 (Rattus norvegicus, UniProt P18508+P19969+P63079); experiment: Binding affinity to GABA alpha-5-beta-2-gamma-2 receptor; format: protein-complex assay, Homo sapiens; summary of the method: as §1
Chain of GABA A receptor alpha-5/beta-3/gamma-2 (P18508 whole entry): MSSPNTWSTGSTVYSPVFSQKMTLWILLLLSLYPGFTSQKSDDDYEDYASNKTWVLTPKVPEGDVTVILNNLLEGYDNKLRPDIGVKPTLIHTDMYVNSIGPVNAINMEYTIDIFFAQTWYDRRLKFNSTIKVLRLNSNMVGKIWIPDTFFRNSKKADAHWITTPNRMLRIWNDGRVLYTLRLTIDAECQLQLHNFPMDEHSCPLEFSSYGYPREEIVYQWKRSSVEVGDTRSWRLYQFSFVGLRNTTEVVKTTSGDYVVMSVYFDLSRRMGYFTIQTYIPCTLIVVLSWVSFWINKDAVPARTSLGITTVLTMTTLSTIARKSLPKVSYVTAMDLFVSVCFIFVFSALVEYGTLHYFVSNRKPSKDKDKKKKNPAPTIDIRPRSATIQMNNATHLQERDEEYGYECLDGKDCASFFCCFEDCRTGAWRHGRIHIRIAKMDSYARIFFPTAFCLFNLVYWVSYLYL
Chain of GABA A receptor alpha-5/beta-3/gamma-2 (P19969 whole entry): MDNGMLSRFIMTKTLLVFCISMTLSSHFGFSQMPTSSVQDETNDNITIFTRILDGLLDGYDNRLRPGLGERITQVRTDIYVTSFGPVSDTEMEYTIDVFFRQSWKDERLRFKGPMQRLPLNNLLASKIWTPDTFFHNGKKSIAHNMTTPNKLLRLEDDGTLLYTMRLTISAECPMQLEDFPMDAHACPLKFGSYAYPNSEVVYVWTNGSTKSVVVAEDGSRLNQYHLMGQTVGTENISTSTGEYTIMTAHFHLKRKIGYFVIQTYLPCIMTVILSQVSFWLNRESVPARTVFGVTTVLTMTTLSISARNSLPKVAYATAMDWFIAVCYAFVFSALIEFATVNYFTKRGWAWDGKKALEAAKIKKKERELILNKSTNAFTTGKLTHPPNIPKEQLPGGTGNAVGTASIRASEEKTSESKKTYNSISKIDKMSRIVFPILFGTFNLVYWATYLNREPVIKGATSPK
Chain of GABA A receptor alpha-5/beta-3/gamma-2 (P63079 whole entry): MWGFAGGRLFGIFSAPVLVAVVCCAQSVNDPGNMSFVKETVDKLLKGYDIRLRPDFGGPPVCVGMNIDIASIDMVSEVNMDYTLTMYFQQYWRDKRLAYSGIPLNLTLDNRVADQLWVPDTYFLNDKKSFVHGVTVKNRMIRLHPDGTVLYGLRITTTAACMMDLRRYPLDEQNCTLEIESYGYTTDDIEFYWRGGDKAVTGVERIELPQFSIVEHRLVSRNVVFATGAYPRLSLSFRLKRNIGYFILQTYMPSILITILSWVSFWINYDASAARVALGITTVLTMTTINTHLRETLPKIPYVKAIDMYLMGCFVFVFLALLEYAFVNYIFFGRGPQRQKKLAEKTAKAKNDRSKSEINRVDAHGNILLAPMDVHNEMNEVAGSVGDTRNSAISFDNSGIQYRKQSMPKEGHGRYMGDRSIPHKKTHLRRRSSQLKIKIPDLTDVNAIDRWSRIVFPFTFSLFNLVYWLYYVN

Plasma [10] = experiment: Biodistribution in rat plasma at 2.34 mCi, iv after 30 mins; format: ADME, organism-based; settings: in vivo, 0.5 h
Summary of the method: (§2)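 Rats received the ¹¹C-radioligand iv with varying carrier mass (µg/kg) and were sampled 30 min later. Plasma and brain homogenate were extracted into acetonitrile and analysed by reverse-phase radio-HPLC (C18; MeOH/H₂O/Et₃N, 1.5 mL/min), reporting % radioactivity as unchanged radioligand. Extraction recovery was recorded. Replicate HPLC analyses were run on one sample per rat.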

Brain = experiment: Biodistribution in rat brain at 0.472 mCi, iv after 30 mins; format: ADME, organism-based; settings: in vivo, 0.5 h
[11] = biological target: GABA A receptor alpha-1/beta-1/gamma-2 (Homo sapiens, UniProt P14867+P18505+P18507); experiment: Binding affinity to GABA alpha-1-beta-1-gamma-2 receptor; format: protein-complex assay; summary of the method: as §1
Chain of GABA A receptor alpha-1/beta-1/gamma-2 (P14867 whole entry): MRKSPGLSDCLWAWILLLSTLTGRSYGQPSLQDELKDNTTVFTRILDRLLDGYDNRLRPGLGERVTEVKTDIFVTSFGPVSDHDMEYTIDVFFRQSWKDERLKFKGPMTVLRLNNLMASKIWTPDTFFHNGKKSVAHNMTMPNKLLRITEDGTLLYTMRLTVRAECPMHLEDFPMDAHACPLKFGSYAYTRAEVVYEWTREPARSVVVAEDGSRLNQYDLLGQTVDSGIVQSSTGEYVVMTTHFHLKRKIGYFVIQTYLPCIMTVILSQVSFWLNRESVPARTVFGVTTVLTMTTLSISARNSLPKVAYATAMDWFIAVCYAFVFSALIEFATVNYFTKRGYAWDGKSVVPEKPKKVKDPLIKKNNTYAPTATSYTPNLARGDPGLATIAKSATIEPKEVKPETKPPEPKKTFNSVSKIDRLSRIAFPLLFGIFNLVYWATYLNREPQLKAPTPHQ
Chain of GABA A receptor alpha-1/beta-1/gamma-2 (P18507 whole entry): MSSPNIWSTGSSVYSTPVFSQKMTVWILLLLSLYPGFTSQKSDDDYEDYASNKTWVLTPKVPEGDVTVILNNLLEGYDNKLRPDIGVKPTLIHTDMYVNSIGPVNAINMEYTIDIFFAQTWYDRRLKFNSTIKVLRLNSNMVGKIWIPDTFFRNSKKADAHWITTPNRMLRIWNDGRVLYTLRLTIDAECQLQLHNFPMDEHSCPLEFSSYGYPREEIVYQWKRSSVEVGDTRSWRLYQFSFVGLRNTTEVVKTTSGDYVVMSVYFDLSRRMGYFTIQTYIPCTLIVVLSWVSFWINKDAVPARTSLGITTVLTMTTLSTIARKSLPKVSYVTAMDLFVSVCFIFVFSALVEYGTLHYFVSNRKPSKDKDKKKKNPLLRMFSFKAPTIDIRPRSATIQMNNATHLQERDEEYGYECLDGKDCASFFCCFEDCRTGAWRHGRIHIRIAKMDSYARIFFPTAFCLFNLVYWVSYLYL
Chain of GABA A receptor alpha-1/beta-1/gamma-2 (P18505 whole entry): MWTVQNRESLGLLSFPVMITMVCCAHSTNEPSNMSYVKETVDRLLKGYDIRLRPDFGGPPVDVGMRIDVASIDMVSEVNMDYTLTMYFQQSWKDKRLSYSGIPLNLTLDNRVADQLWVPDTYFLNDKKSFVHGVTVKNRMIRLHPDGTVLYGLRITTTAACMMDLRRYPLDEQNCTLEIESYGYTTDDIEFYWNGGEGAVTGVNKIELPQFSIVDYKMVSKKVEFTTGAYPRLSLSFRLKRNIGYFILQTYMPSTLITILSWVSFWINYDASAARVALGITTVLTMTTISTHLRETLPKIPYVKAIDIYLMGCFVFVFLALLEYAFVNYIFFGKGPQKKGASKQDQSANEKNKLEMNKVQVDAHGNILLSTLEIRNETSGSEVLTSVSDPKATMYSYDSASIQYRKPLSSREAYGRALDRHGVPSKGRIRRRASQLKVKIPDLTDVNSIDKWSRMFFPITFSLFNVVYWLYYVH

Rattus norvegicus = experiment: Biodistribution in rat urine at 2.34 mCi, iv after 30 mins; format: ADME, organism-based; settings: in vivo, 0.5 h
[12] = Biodistribution in rhesus monkey plasma free fraction of blood; format: ADME, organism-based, Macaca mulatta
[13] = Stability in sodium phosphate buffer at pH 7.4 after 2.5 hrs; format: physicochemical; settings: read-out: Stability
Summary of the method: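 Radioligand stored in 0.15 M sodium phosphate buffer, pH 7.4, for 2.5 h; radiochemical stability measured by radio-HPLC as percent of radioactivity remaining as unchanged radioligand; n = 4.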

[14] = biological target: GABA A receptor alpha-2/beta-2/gamma-2 (Homo sapiens, UniProt P18507+P47869+P47870); experiment: Binding affinity to GABA alpha-2-beta-2-gamma-2 receptor; format: protein-complex assay; summary of the method: as §1
Chain of GABA A receptor alpha-2/beta-2/gamma-2 (P47870 whole entry): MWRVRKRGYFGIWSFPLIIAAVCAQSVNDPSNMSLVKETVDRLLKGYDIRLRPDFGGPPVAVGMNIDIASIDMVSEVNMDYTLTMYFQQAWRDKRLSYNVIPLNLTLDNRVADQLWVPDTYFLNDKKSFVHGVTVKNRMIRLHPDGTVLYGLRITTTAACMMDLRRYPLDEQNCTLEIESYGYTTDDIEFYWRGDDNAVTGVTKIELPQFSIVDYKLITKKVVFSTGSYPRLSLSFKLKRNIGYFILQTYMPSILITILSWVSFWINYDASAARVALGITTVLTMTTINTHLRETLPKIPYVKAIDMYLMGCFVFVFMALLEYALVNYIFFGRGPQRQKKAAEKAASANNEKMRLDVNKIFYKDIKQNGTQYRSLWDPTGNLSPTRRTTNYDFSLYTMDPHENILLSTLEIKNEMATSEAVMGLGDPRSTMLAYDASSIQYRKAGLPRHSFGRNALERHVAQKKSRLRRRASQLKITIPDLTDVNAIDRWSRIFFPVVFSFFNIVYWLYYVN
Chain of GABA A receptor alpha-2/beta-2/gamma-2 (P18507 whole entry): as the sequence (P18507 whole entry) above
Chain of GABA A receptor alpha-2/beta-2/gamma-2 (P47869 whole entry): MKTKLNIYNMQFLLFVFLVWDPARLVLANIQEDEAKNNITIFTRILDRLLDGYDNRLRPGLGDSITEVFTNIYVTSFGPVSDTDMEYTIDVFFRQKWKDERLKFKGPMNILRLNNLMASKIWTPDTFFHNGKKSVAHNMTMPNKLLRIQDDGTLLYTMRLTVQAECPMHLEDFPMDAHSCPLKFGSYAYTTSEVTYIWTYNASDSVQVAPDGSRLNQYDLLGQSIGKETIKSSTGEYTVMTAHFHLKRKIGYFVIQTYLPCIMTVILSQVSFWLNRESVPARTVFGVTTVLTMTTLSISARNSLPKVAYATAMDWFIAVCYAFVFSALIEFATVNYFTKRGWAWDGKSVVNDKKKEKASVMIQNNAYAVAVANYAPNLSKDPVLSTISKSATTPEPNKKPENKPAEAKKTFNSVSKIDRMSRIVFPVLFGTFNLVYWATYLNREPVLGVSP

Plasma [15] = experiment: Drug level in rhesus monkey plasma; format: ADME, cell-free, Macaca mulatta
Plasma [16] = experiment: Biodistribution in rat plasma at 0.472 mCi, iv after 30 mins; format: ADME, organism-based; settings: in vivo, 0.5 h; summary of the method: as §2
[17] = Lipophilicity, log D of the compound; format: physicochemical; settings: octanol/water
Summary of the method: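 The ¹¹C-ligand (~300 µCi) in saline with 5% ethanol was mixed with sodium phosphate buffer (0.15 M, pH 7.4). Six 1 mL aliquots were each vortexed 1 min with buffer-pre-equilibrated n-octanol, centrifuged 1 min, and 200 µL of each phase was γ-counted. Aqueous counts were corrected by radio-HPLC for the unchanged fraction. LogD = log(cpm octanol/corrected cpm aqueous); mean ± SD of six determinations.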

Chain of Translocator protein (Homo sapiens, UniProt P30536) (P30536 whole entry): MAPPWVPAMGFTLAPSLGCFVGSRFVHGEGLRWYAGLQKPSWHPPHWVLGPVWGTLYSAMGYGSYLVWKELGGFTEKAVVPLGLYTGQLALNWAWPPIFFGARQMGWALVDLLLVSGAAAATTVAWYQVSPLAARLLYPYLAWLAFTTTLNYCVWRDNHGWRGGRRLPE

COc1ccc(O[11CH3])c(CN(C(C)=O)c2cc(F)ccc2Oc2ccccc2)c1
Ki (Translocator protein [1]): 0.242 nM | Ki [2]: 0.23 nM | Ki (Translocator protein [3]): 0.0726 nM

CC(=O)N(Cc1ccccc1O[11CH3])c1cnccc1Oc1ccccc1
Drug uptake (Plasma [4]): 66.8% | remaining at 2 h [5]: 99.8% | remaining at 0.5 h [6]: 95.8% | Ki (Translocator protein [1]): 2.47 nM | Ki [7]: > 10000 nM | Ki [8]: 2200 nM | Ki [9]: > 10000 nM | Drug uptake (Plasma [10]): 2.4% | Drug uptake (Brain): 97.6% | Ki [11]: > 10000 nM | Drug uptake (Rattus norvegicus): 0.39% | Ki [2]: 0.944 nM | fraction unbound [12]: 0.056 | remaining at 2.5 h [13]: 99% | Ki [14]: > 10000 nM | Drug uptake (Plasma [15]): 33.2% | Drug uptake (Plasma [16]): 4.2% | logD [17]: 3.01 | Ki (Translocator protein [3]): 0.68 nM

CC[C@H](C)N([11CH3])C(=O)c1cc2ccccc2c(-c2ccccc2Cl)n1
Ki [2]: 4.35 nM | logD [17]: 3.97
